The values that follow come from publication PMC5325675 (Molecular cell, 2017).

The target in one assay is T1, PTP1BΔ7 (residues 1-284) (Homo sapiens, UniProt P18031).
T1 sequence (P18031 1-284): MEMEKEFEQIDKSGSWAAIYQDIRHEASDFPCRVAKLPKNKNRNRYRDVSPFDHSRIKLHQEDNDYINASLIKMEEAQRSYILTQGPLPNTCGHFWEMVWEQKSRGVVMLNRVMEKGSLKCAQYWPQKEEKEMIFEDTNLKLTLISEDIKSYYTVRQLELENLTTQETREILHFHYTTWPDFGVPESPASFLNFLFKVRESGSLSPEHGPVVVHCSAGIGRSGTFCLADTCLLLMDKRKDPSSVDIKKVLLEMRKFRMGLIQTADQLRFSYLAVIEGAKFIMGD
Briefly: Fluorescence affinity measurement, PTP1BΔ7. To be noted: binding to PTP1BΔ7. The procedure, abridged:
(§1)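 Human PTP1B catalytic domain (residues 1-301; Δ7 is 1-284) was expressed in E. coli BL21(DE3) RIL and the His-tag removed with TEV. Protein at 2.5 µM in 50 mM HEPES pH 7.5, 150 mM NaCl, 0.5 mM TCEP was titrated with test compound (0-140 µM), with a DMSO-only control. Fluorescence was read at excitation 280 nm, emission 300-550 nm. KD came from a quadratic single-site fit; triplicate.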

Assay [1] deals with T2, PTP1BN193A (Homo sapiens, UniProt P18031, N193A).
T2 sequence (P18031 1-301 N193A): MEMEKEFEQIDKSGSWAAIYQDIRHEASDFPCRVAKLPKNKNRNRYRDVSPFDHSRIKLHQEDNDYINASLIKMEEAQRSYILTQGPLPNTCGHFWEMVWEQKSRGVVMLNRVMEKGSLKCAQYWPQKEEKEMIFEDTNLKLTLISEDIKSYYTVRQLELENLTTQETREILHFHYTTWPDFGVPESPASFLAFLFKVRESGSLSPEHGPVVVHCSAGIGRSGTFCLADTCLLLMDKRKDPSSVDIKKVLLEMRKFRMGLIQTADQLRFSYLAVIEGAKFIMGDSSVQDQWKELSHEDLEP
Nature of the assay: Fluorescence affinity measurement, PTP1BN193A. As to conditions: binding to PTP1BN193A. Put shortly:
as §1

The next assay deals with T3, PTP1B (residues 1-301) (Homo sapiens, UniProt P18031).
T3 sequence (P18031 1-301): T2 sequence (P18031 1-301 N193A) with A193N
Nature of the assay: Fluorescence affinity measurement of inhibitor binding to PTP1B. As to conditions: binding to PTP1B (wt, 1-301); Table S1.

A further assay deals with T4, PTP1BP185G (Homo sapiens, UniProt P18031, P185G).
T4 sequence (P18031 1-301 P185G): T2 sequence (P18031 1-301 N193A) with P185G, A193N
Nature of the assay: Fluorescence affinity measurement, PTP1BP185G. As to conditions: binding to PTP1BP185G (catalytically dead variant). The procedure, abridged:
as §1

Assay [2] addresses T2, PTP1BN193A. Nature of the assay: pNPP activity assay with TCS401. It counts as biochemical. Put shortly:
(§2)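 Freshly prepared enzyme (0.15 µM) in 50 mM HEPES pH 7.5, 150 mM NaCl, 0.5 mM TCEP was run with pNPP (0-6000 µM), with or without test compound at 100 or 300 µM (0.4 or 1.2% DMSO). Reactions ran 30 min at 30°C, were stopped with 0.5 M NaOH and read at 405 nm, minus no-enzyme blanks. Km came from Michaelis-Menten fits and Ki from Km,obs = Km(1+[I]/Ki). Duplicates, repeated 3-6 times.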

In a further assay the target is T5, PTP1BYAYA (Homo sapiens, UniProt P18031, Y152A/Y153A).
T5 sequence (P18031 1-301 Y152A/Y153A): T2 sequence (P18031 1-301 N193A) with Y152A, Y153A, A193N
Nature of the assay: pNPP activity assay with TCS401. It counts as biochemical. Put shortly:
as §2

The next assay deals with T6, PTP1BΔ7 (Homo sapiens, UniProt P18031).
T6 sequence (P18031 1-284): T1 sequence (P18031 1-284)
Briefly: pNPP activity assay with TCS401. The assay is classed as biochemical. The procedure, abridged:
as §2

The target of another assay is T7, PTP1BL192A (Homo sapiens, UniProt P18031, L192A).
T7 sequence (P18031 1-301 L192A): T2 sequence (P18031 1-301 N193A) with L192A, A193N
Nature of the assay: Fluorescence affinity measurement, PTP1BL192A. As to conditions: binding to PTP1BL192A. The procedure, abridged:
as §1

The target of another assay is T8, PTP1BYAYA (Y152AY153A) (Homo sapiens, UniProt P18031, Y152A/Y153A).
T8 sequence (P18031 1-301 Y152A/Y153A): T2 sequence (P18031 1-301 N193A) with Y152A, Y153A, A193N
Briefly: Fluorescence affinity measurement, PTP1BYAYA. To be noted: binding to PTP1BYAYA. The procedure, abridged:
as §1

The target in the next assay is T9, PTP1BT178A (Homo sapiens, UniProt P18031, T178A).
T9 sequence (P18031 1-301 T178A): T2 sequence (P18031 1-301 N193A) with T178A, A193N
Briefly: Fluorescence affinity measurement, PTP1BT178A. To be noted: binding to PTP1BT178A. The procedure, abridged: as §1

Where a chain is given by its changes, count along the chain named.

In general, Kd refers to a measure of binding affinity in units of concentration. High values mean a looser complex, low ones a tighter complex. Regarding `O=C(O)C(=O)Nc1sc2c(c1C(=O)O)CCNC2` [TCS401], the Kd at PTP1BΔ7 (residues 1-284) is 33 ± 6 µM; on PTP1BN193A [1] it was 37 ± 4 µM; at PTP1B (residues 1-301), about 26 µM; on PTP1BP185G, 20 ± 0.6 µM; on PTP1BL192A, 39 ± 6 µM; at PTP1BYAYA (Y152AY153A) it was 26 ± 3 µM. The compound also yielded a Kd on PTP1BT178A of 45 ± 3.5 µM. The “Ki (competition between substrate and TCS401) compared with PTP1B” value on PTP1BN193A [2], at PTP1BYAYA and at PTP1BΔ7 was “higher Ki values” throughout.
